The subject of data set [1] is RAW264.7. In words: Anti-inflammatory activity against mouse RAW264.7 cells assessed as inhibition of LPS-stimulated NO production after 18 hrs by Griess reagent based assay. The class given is functional, cell-based. The settings on record: RAW264.7, 18 h. The gist of the method: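 RAW264.7 cells were seeded at 2 × 10^5 cells/well in RPMI 1640 with 10% FBS (37 °C, 5% CO2) and preincubated 24 h. They were then exposed 18 h to serial dilutions up to 25 μM (DMSO stock diluted in medium) with LPS 1 μg/mL. Supernatant was mixed 1:1 with Griess reagent for 5 min, and absorbance was read at 570 nm, in triplicate. MG-132 served as positive control.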
On the technique in general: The Griess reaction detects nitrite, a stable product of nitric oxide.

Data set [2] concerns RAW264.7. In words: Anti-inflammatory activity against mouse RAW264.7 cells assessed as inhibition of LPS-stimulated TNFalpha production preincubated for 30 mins followed by LPS addition and measured after 24 hrs by ELISA. The data set is classed as functional, cell-based. The gist of the method: (§1)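 Cells kept at 37 °C in 5% CO2 with 10% heat-inactivated FBS and 1% penicillin: RAW264.7 in DMEM, THP-1 in RPMI 1640. Cells were pretreated 30 min with compound (2.5–20 μM, from DMSO solution) or dexamethasone (5 μM, positive control), then stimulated with LPS 1 μg/mL for 24 h. Supernatant TNF-α, IL-1β and PGE2 were measured by ELISA. Mean ± SD, n = 3; one-way ANOVA with Dunnett's T3 and two-tailed t test.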
(In general: An ELISA detects its analyte on a solid surface through an enzyme-linked reagent.)

The test system of data set [3] is RAW264.7. In words: Anti-inflammatory activity against mouse RAW264.7 cells assessed as inhibition of LPS-stimulated IL-1beta production preincubated for 30 mins followed by LPS addition and measured after 24 hrs by ELISA. The data set is classed as functional, cell-based. In short, it runs like this:
as §1

Data set [4] deals with RAW264.7. As to the kind of experiment: Anti-inflammatory activity against mouse RAW264.7 cells assessed as inhibition of LPS-stimulated PGE2 production preincubated for 30 mins followed by LPS addition and measured after 24 hrs by ELISA. The class given is functional, cell-based. The gist of the method: as §1
Data set [5] concerns THP-1. As to the kind of experiment: Anti-inflammatory activity against human THP1 cells assessed as inhibition of LPS-stimulated TNFalpha production preincubated for 30 mins followed by LPS addition and measured after 24 hrs by ELISA. The class given is functional, cell-based. In short, it runs like this:
as §1

The subject of data set [6] is THP-1. As to the kind of experiment: Anti-inflammatory activity against human THP1 cells assessed as inhibition of LPS-stimulated IL-1beta production preincubated for 30 mins followed by LPS addition and measured after 24 hrs by ELISA. The data set is classed as functional, cell-based. In short, it runs like this: as §1
The test system of data set [7] is THP-1. In words: Anti-inflammatory activity against human THP1 cells assessed as inhibition of LPS-stimulated PGE2 production preincubated for 30 mins followed by LPS addition and measured after 24 hrs by ELISA. The data set is classed as functional, cell-based. The gist of the method: as §1
Data set [8] relates to RAW264.7. As to the kind of experiment: Anti-inflammatory activity against mouse RAW264.7 cells assessed as inhibition of LPS-stimulated TNFalpha production at 20 uM preincubated for 30 mins followed by LPS addition and measured after 24 hrs by ELISA relative to control. The class given is functional. The gist of the method:
as §1

Data set [9] has as its system RAW264.7. In words: Anti-inflammatory activity against mouse RAW264.7 cells assessed as inhibition of LPS-stimulated IL-1beta production at 20 uM preincubated for 30 mins followed by LPS addition and measured after 24 hrs by ELISA relative to control. The data set is classed as functional. In short, it runs like this:
as §1

In data set [10] the test system is RAW264.7. In words: Anti-inflammatory activity against mouse RAW264.7 cells assessed as inhibition of LPS-stimulated PGE2 production at 20 uM preincubated for 30 mins followed by LPS addition and measured after 24 hrs by ELISA relative to control. The class given is functional. In short, it runs like this:
as §1

Data set [11] has as its system THP-1. As to the kind of experiment: Anti-inflammatory activity against human THP1 cells assessed as inhibition of LPS-stimulated TNFalpha production at 20 uM preincubated for 30 mins followed by LPS addition and measured after 24 hrs by ELISA relative to control. The class given is functional. The gist of the method:
as §1

Data set [12] deals with THP-1. In words: Anti-inflammatory activity against human THP1 cells assessed as inhibition of LPS-stimulated IL-1beta production at 20 uM preincubated for 30 mins followed by LPS addition and measured after 24 hrs by ELISA relative to control. The class given is functional. The gist of the method: as §1
Data set [13] is described as follows: Cytotoxicity against mouse RAW264.7 cells assessed as cell viability up to 20 uM by MTS assay relative to control. The data set is classed as cell-based. The settings on record: read-out: Activity. The gist of the method:
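RAW264.7 macrophages were grown in DMEM with 10% heat-inactivated FBS and 1% penicillin (37 °C, 5% CO2), detached with trypsin-EDTA and seeded in 96-well plates. At 80% confluence they were treated with compound at 2.5–20 μM (dissolved in DMSO). Viability was read by MTS following the kit instructions.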

Peptide text beside a SMILES is read from it. * marks the point of attachment. Cbz = O=C(OCc1ccccc1)*

As to `C=C1CC[C@@H](CCO)C(C)(C)[C@H]1C/C=C1/C(=O)OC[C@@H]1O`, the half-inhibitory concentration (IC50) with RAW264.7 [1] worked out at 16200 nM.
Still for that read-out and setting: as for `CC(C)C[C@@H](C=O)NC(=O)[C@H](CC(C)C)NC(=O)[C@H](CC(C)C)NC(=O)OCc1ccccc1` [MG-132] (Cbz-Leu-Leu-Leu-aldehyde), the figure is 160 nM.
Consider `CC1=C(C=O)C(C)(C)[C@H](CC[C@H]2CC[C@]3(OC2)O[C@@]2(O)CC[C@]3(C)OC2(C)C)CC1`, for which the IC50 with RAW264.7 [1] was determined as 80 nM. Also, the inhibition result with RAW264.7 [2], in the data set with RAW264.7 [3], in the data set on RAW264.7 [4], with THP-1 [5], with THP-1 [6] and in the data set on THP-1 [7] was “Dose-dependent effect” each time. The inhibition at 20 µM in the data set on RAW264.7 [8] stood at 70.9%; in the data set on RAW264.7 [9], 94.3%; in the data set on RAW264.7 [10], 92.5%; in the data set on THP-1 [11], 99.9%; in the data set with THP-1 [12], 99.3%. In addition, the viability in [13] was determined as 60%.

In general, IC50 refers to the concentration needed to halve the response being measured. What is called inhibition is the percentage by which the read-out fell short of the control.
